Test results as given in ChEMBL document CHEMBL4689842, “EUbOPEN Chemogenomics Library wave 1” (2021).

System: Fibroblast
Assay: Multiplex assay against human fibroblast
Type: toxicity, cell-based
In short: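 Live cells carried four stains from seeding: Hoechst33342, BioTracker Green Microtubule Cytoskeleton Dye, MitoTracker Red and Annexin V Alexa Fluor 680. They were imaged on a CQ1 microscope at 37°C and 5% CO2 after compound addition. Using CellPathfinder machine-learning gating, cells were split into Hoechst high-intensity objects or normal cells, normal cells into healthy, pyknosed or fragmented nuclei, and pyknosed cells into mitotic or apoptotic; tubulin, mitochondrial-mass and membrane-permeability phenotypes are per cents of healthy-nucleus cells.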

[1] = 12 h, 1 µM, compound concentration 1 uM, replicate 1
[2] = 12 h, 1 µM, compound concentration 1 uM, replicate 2
[3] = 12 h, 10 µM, compound concentration 10 uM, replicate 1
[4] = 12 h, 10 µM, compound concentration 10 uM, replicate 2
[5] = 24 h, 1 µM, compound concentration 1 uM, replicate 1
[6] = 24 h, 1 µM, compound concentration 1 uM, replicate 2
[7] = 24 h, 10 µM, compound concentration 10 uM, replicate 1
[8] = 24 h, 10 µM, compound concentration 10 uM, replicate 2
[9] = 48 h, 1 µM, compound concentration 1 uM, replicate 1
[10] = 48 h, 1 µM, compound concentration 1 uM, replicate 2
[11] = 48 h, 10 µM, compound concentration 10 uM, replicate 1
[12] = 48 h, 10 µM, compound concentration 10 uM, replicate 2

Cc1cc(C)c(S(=O)(=O)N(Cc2ccc(-c3cccc(S(C)(=O)=O)c3)cc2)Cc2ccc(C(F)(F)F)o2)c(C)c1
Population Apoptotic (%) [1]: 68% | Population Fragmented Nuclei (%) [1]: 20% | Population Healthy Nuclei (%) [1]: 45% | Population Hoechst High Intensity Objects (%) [1]: 8% | Population Membrane Permeable-Phenotype (%) [1]: 19% | Population Mitochondria Different-Phenotype (%) [1]: 8% | Population Mitotic Cells (%) [1]: 32% | Population Normal (%) [1]: 91% | Population Pyknosed Nuclei (%) [1]: 34% | Population Tubulin-Different-Phenotype (%) [1]: 55% | Total Cell Count [1]: 161 | Population Apoptotic (%) [2]: 66% | Population Fragmented Nuclei (%) [2]: 15% | Population Healthy Nuclei (%) [2]: 80% | Population Hoechst High Intensity Objects (%) [2]: 6% | Population Membrane Permeable-Phenotype (%) [2]: 3% | Population Mitochondria Different-Phenotype (%) [2]: 21% | Population Mitotic Cells (%) [2]: 33% | Population Normal (%) [2]: 93% | Population Pyknosed Nuclei (%) [2]: 3% | Population Tubulin-Different-Phenotype (%) [2]: 27% | Total Cell Count [2]: 72 | Population Apoptotic (%) [3]: 51% | Population Fragmented Nuclei (%) [3]: 40% | Population Healthy Nuclei (%) [3]: 27% | Population Hoechst High Intensity Objects (%) [3]: 45% | Population Membrane Permeable-Phenotype (%) [3]: 25% | Population Mitochondria Different-Phenotype (%) [3]: 7% | Population Mitotic Cells (%) [3]: 48% | Population Normal (%) [3]: 54% | Population Pyknosed Nuclei (%) [3]: 31% | Population Tubulin-Different-Phenotype (%) [3]: 74% | Total Cell Count [3]: 179 | Population Apoptotic (%) [4]: 0% | Population Fragmented Nuclei (%) [4]: 14% | Population Healthy Nuclei (%) [4]: 77% | Population Hoechst High Intensity Objects (%) [4]: 22% | Population Membrane Permeable-Phenotype (%) [4]: 3% | Population Mitochondria Different-Phenotype (%) [4]: 3% | Population Mitotic Cells (%) [4]: 100% | Population Normal (%) [4]: 77% | Population Pyknosed Nuclei (%) [4]: 8% | Population Tubulin-Different-Phenotype (%) [4]: 11% | Total Cell Count [4]: 81 | Population Apoptotic (%) [5]: 45% | Population Fragmented Nuclei (%) [5]: 21% | Population Healthy Nuclei (%) [5]: 64% | Population Hoechst High Intensity Objects (%) [5]: 9% | Population Membrane Permeable-Phenotype (%) [5]: 25% | Population Mitochondria Different-Phenotype (%) [5]: 6% | Population Mitotic Cells (%) [5]: 54% | Population Normal (%) [5]: 90% | Population Pyknosed Nuclei (%) [5]: 14% | Population Tubulin-Different-Phenotype (%) [5]: 58% | Total Cell Count [5]: 171 | Population Apoptotic (%) [6]: 0% | Population Fragmented Nuclei (%) [6]: 14% | Population Healthy Nuclei (%) [6]: 80% | Population Hoechst High Intensity Objects (%) [6]: 1% | Population Membrane Permeable-Phenotype (%) [6]: 5% | Population Mitochondria Different-Phenotype (%) [6]: 18% | Population Mitotic Cells (%) [6]: 100% | Population Normal (%) [6]: 98% | Population Pyknosed Nuclei (%) [6]: 5% | Population Tubulin-Different-Phenotype (%) [6]: 32% | Total Cell Count [6]: 86 | Population Apoptotic (%) [7]: 77% | Population Fragmented Nuclei (%) [7]: 34% | Population Healthy Nuclei (%) [7]: 46% | Population Hoechst High Intensity Objects (%) [7]: 42% | Population Membrane Permeable-Phenotype (%) [7]: 31% | Population Mitochondria Different-Phenotype (%) [7]: 18% | Population Mitotic Cells (%) [7]: 22% | Population Normal (%) [7]: 57% | Population Pyknosed Nuclei (%) [7]: 18% | Population Tubulin-Different-Phenotype (%) [7]: 72% | Total Cell Count [7]: 166 | Population Apoptotic (%) [8]: 14% | Population Fragmented Nuclei (%) [8]: 15% | Population Healthy Nuclei (%) [8]: 71% | Population Hoechst High Intensity Objects (%) [8]: 10% | Population Membrane Permeable-Phenotype (%) [8]: 5% | Population Mitochondria Different-Phenotype (%) [8]: 10% | Population Mitotic Cells (%) [8]: 85% | Population Normal (%) [8]: 89% | Population Pyknosed Nuclei (%) [8]: 13% | Population Tubulin-Different-Phenotype (%) [8]: 15% | Total Cell Count [8]: 109 | Population Apoptotic (%) [9]: 72% | Population Fragmented Nuclei (%) [9]: 30% | Population Healthy Nuclei (%) [9]: 58% | Population Hoechst High Intensity Objects (%) [9]: 8% | Population Membrane Permeable-Phenotype (%) [9]: 16% | Population Mitotic Cells (%) [9]: 27% | Population Normal (%) [9]: 91% | Population Pyknosed Nuclei (%) [9]: 11% | Population Tubulin-Different-Phenotype (%) [9]: 40% | Total Cell Count [9]: 178 | Population Apoptotic (%) [10]: 66% | Population Fragmented Nuclei (%) [10]: 17% | Population Healthy Nuclei (%) [10]: 79% | Population Hoechst High Intensity Objects (%) [10]: 10% | Population Membrane Permeable-Phenotype (%) [10]: 18% | Population Mitochondria Different-Phenotype (%) [10]: 2% | Population Mitotic Cells (%) [10]: 33% | Population Normal (%) [10]: 89% | Population Pyknosed Nuclei (%) [10]: 2% | Population Tubulin-Different-Phenotype (%) [10]: 32% | Total Cell Count [10]: 114 | Population Apoptotic (%) [11]: 100% | Population Fragmented Nuclei (%) [11]: 47% | Population Healthy Nuclei (%) [11]: 49% | Population Hoechst High Intensity Objects (%) [11]: 40% | Population Membrane Permeable-Phenotype (%) [11]: 45% | Population Mitochondria Different-Phenotype (%) [11]: 3% | Population Mitotic Cells (%) [11]: 0% | Population Normal (%) [11]: 59% | Population Pyknosed Nuclei (%) [11]: 2% | Population Tubulin-Different-Phenotype (%) [11]: 63% | Total Cell Count [11]: 192 | Population Fragmented Nuclei (%) [12]: 21% | Population Healthy Nuclei (%) [12]: 77% | Population Hoechst High Intensity Objects (%) [12]: 12% | Population Membrane Permeable-Phenotype (%) [12]: 5% | Population Normal (%) [12]: 87% | Population Pyknosed Nuclei (%) [12]: 1% | Population Tubulin-Different-Phenotype (%) [12]: 22% | Total Cell Count [12]: 86

NC(=O)c1cccc(-c2cc(Nc3ccc(OC(F)(F)F)cc3)ncn2)c1
Population Apoptotic (%) [1]: 80% | Population Fragmented Nuclei (%) [1]: 30% | Population Healthy Nuclei (%) [1]: 53% | Population Hoechst High Intensity Objects (%) [1]: 10% | Population Membrane Permeable-Phenotype (%) [1]: 5% | Population Mitochondria Different-Phenotype (%) [1]: 6% | Population Mitotic Cells (%) [1]: 20% | Population Normal (%) [1]: 89% | Population Pyknosed Nuclei (%) [1]: 16% | Population Tubulin-Different-Phenotype (%) [1]: 5% | Total Cell Count [1]: 205 | Population Apoptotic (%) [2]: 20% | Population Fragmented Nuclei (%) [2]: 42% | Population Healthy Nuclei (%) [2]: 48% | Population Hoechst High Intensity Objects (%) [2]: 39% | Population Membrane Permeable-Phenotype (%) [2]: 11% | Population Mitochondria Different-Phenotype (%) [2]: 23% | Population Mitotic Cells (%) [2]: 80% | Population Normal (%) [2]: 60% | Population Pyknosed Nuclei (%) [2]: 9% | Population Tubulin-Different-Phenotype (%) [2]: 3% | Total Cell Count [2]: 89 | Population Apoptotic (%) [3]: 69% | Population Fragmented Nuclei (%) [3]: 20% | Population Healthy Nuclei (%) [3]: 61% | Population Hoechst High Intensity Objects (%) [3]: 7% | Population Membrane Permeable-Phenotype (%) [3]: 7% | Population Mitochondria Different-Phenotype (%) [3]: 3% | Population Mitotic Cells (%) [3]: 30% | Population Normal (%) [3]: 92% | Population Pyknosed Nuclei (%) [3]: 18% | Population Tubulin-Different-Phenotype (%) [3]: 6% | Total Cell Count [3]: 231 | Population Apoptotic (%) [4]: 60% | Population Fragmented Nuclei (%) [4]: 50% | Population Healthy Nuclei (%) [4]: 23% | Population Hoechst High Intensity Objects (%) [4]: 39% | Population Membrane Permeable-Phenotype (%) [4]: 0% | Population Mitochondria Different-Phenotype (%) [4]: 44% | Population Mitotic Cells (%) [4]: 40% | Population Normal (%) [4]: 60% | Population Pyknosed Nuclei (%) [4]: 26% | Population Tubulin-Different-Phenotype (%) [4]: 33% | Total Cell Count [4]: 63 | Population Apoptotic (%) [5]: 60% | Population Fragmented Nuclei (%) [5]: 26% | Population Healthy Nuclei (%) [5]: 59% | Population Hoechst High Intensity Objects (%) [5]: 12% | Population Membrane Permeable-Phenotype (%) [5]: 6% | Population Mitochondria Different-Phenotype (%) [5]: 7% | Population Mitotic Cells (%) [5]: 39% | Population Normal (%) [5]: 87% | Population Pyknosed Nuclei (%) [5]: 13% | Population Tubulin-Different-Phenotype (%) [5]: 11% | Total Cell Count [5]: 194 | Population Apoptotic (%) [6]: 50% | Population Fragmented Nuclei (%) [6]: 46% | Population Healthy Nuclei (%) [6]: 46% | Population Hoechst High Intensity Objects (%) [6]: 26% | Population Membrane Permeable-Phenotype (%) [6]: 12% | Population Mitochondria Different-Phenotype (%) [6]: 16% | Population Mitotic Cells (%) [6]: 50% | Population Normal (%) [6]: 73% | Population Pyknosed Nuclei (%) [6]: 6% | Population Tubulin-Different-Phenotype (%) [6]: 12% | Total Cell Count [6]: 90 | Population Apoptotic (%) [7]: 55% | Population Fragmented Nuclei (%) [7]: 26% | Population Healthy Nuclei (%) [7]: 53% | Population Hoechst High Intensity Objects (%) [7]: 5% | Population Membrane Permeable-Phenotype (%) [7]: 5% | Population Mitochondria Different-Phenotype (%) [7]: 5% | Population Mitotic Cells (%) [7]: 44% | Population Normal (%) [7]: 94% | Population Pyknosed Nuclei (%) [7]: 19% | Population Tubulin-Different-Phenotype (%) [7]: 11% | Total Cell Count [7]: 237 | Population Apoptotic (%) [8]: 40% | Population Fragmented Nuclei (%) [8]: 50% | Population Healthy Nuclei (%) [8]: 39% | Population Hoechst High Intensity Objects (%) [8]: 31% | Population Membrane Permeable-Phenotype (%) [8]: 21% | Population Mitochondria Different-Phenotype (%) [8]: 31% | Population Mitotic Cells (%) [8]: 60% | Population Normal (%) [8]: 68% | Population Pyknosed Nuclei (%) [8]: 10% | Population Tubulin-Different-Phenotype (%) [8]: 57% | Total Cell Count [8]: 70
